Experimental data taken from paper PMC7847313 (Journal of natural products, 2018).
Like-named read-outs stand apart in the source and are kept apart here. *1 amine or outer side, *2 acyl side, *3 side chain or, on linkers, in order; H or OH if unused. Where a SMILES comes first, the peptide text is derived from it. Bridges are numbered along the chain shown (N, C = ends). [ ]: non-standard residue; d: D form. The star is where a group is joined. Ahp(3S,6R)alloIle = CC[C@@H](C)[C@@H](C(=O)[*:2])N1C(=O)[C@@H](N[*:1])CC[C@H]1O; Propanoyl(2R-OMe,3-OSO3H) = CO[C@H](COS(=O)(=O)O)C(=O)*; NMeTyr(3-Br,OMe) = CN[C@@H](Cc1ccc(OC)c(Br)c1)C(=O)O; Cit = NC(=O)NCCC[C@H](N)C(=O)O; Butyryl = CCCC(=O)*

Key:
chymotrypsin [1] = target: T1, chymotrypsin (Bos taurus, UniProt P00766); test: Chymotrypsin assay; format: biochemical
Method in brief: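 Enzyme (4 units/mL, in cold 1 mM HCl) and BTEE (1.18 mM) in 80 mM Tris-HCl, pH 7.8, made fresh. BTEE, buffer, CaCl2 and test compound (MeOH dilution series; MeOH blank) were equilibrated at 25 °C, then enzyme added last. A256 followed continuously: 3 min uninhibited, 30 s intervals with inhibitor. Activity in BTEE units/mL; IC50 by nonlinear regression.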

[2] = cited from earlier work
[3] = test system: NCI-H460 lung cancer cells; conditions: cited from earlier work
chymotrypsin [4] = target: T1, chymotrypsin; conditions: cited from earlier work
[5] = test system: neuro-2a neuroblastoma cells; conditions: read-out: IC50 neuro-2a neuroblastoma cells; cited from earlier work
[6] = test system: Vibrio cholerae secreted serine protease activity; conditions: as low as in cultures of T2S mutants, averaged; cited from earlier work

Compound: CC[C@@H](C)[C@H]1C(=O)N(C)[C@@H](Cc2ccc(OC)c(Br)c2)C(=O)N[C@@H]([C@@H](C)CC)C(=O)O[C@H](C)[C@H](NC(=O)[C@@H](NC(=O)[C@@H](COS(=O)(=O)O)OC)C(C)C)C(=O)N[C@@H](CCCCN)C(=O)N[C@H]2CC[C@@H](O)N1C2=O [Jizanpeptin C (3), Jizanpeptin C]
- efficacy as a chymotrypsin inhibitor (chymotrypsin [1]; standardized assay conditions, up to 10 μM): full efficacy

Compound: C/C=C1/NC(=O)C(NC(=O)C(NC(=O)C(CO)OC)C(C)C)C(C)OC(=O)C(C(C)C)NC(=O)C(Cc2ccccc2)N(C)C(=O)C(Cc2ccccc2)N2C(=O)C(CCC2O)NC1=O (stereo not drawn) [dolastatin 13]
- cytotoxicity ([2]; terminal Gac): nanomolar cytotoxicity

Compound: CC[C@@H](C)[C@H]1C(=O)N(C)[C@@H](Cc2ccc(OC)c(Br)c2)C(=O)N[C@@H]([C@@H](C)CC)C(=O)O[C@H](C)[C@H](NC(=O)[C@H](NC(=O)[C@@H](COS(=O)(=O)O)OC)C(C)C)C(=O)N[C@@H](CCCCN)C(=O)N[C@H]2CC[C@@H](O)N1C2=O [Jizanpeptin B (2), Jizanpeptin B]
- IC50 (chymotrypsin [1]): > 10 µM

Compound: C/C=C1\NC(=O)[C@@H](NC(=O)[C@H](CCc2ccc(O)cc2)NC(=O)[C@H](C)NC(=O)[C@H](O)COS(=O)(=O)O)[C@@H](C)OC(=O)[C@H](C(C)C)NC(=O)[C@H](Cc2ccc(O)cc2)N(C)C(=O)[C@H](Cc2ccccc2)N2C(=O)[C@H](CC[C@H]2O)NC1=O [lyngbyastatin 4]
- cytotoxicity ([2]; terminal Gac-sulfate): no cytotoxicity

Compound: CC[C@@H](C)[C@H]1C(=O)N(C)[C@@H](Cc2ccc(OC)c(Br)c2)C(=O)N[C@@H]([C@@H](C)CC)C(=O)O[C@H](C)[C@H](NC(=O)[C@H](NC(=O)[C@H](O)COS(=O)(=O)O)C(C)C)C(=O)N[C@@H](CCCCN)C(=O)N[C@H]2CC[C@@H](O)N1C2=O [Jizanpeptin A (1), Jizanpeptin A]
- IC50 (chymotrypsin [1]): > 10 µM

Compound: CC[C@@H](C)[C@H]1C(=O)N(C)[C@@H](Cc2ccc(OC)c(Br)c2)C(=O)N[C@@H]([C@@H](C)CC)C(=O)O[C@H](C)[C@H](NC(=O)[C@@H](NC(=O)[C@@H](COS(=O)(=O)O)OC)[C@@H](C)CC)C(=O)N[C@@H](CCCCN)C(=O)N[C@H]2CC[C@@H](O)N1C2=O [Jizanpeptin D (4), Jizanpeptin D] ({Propanoyl(2R-OMe,3-OSO3H)}-ITK[Ahp(3S,6R)alloIle][NMeTyr(3-Br,OMe)]I; ester 2-C)
- IC50 (chymotrypsin [1]): > 10 µM

Compound: CCCC(=O)N[C@H](CCC(N)=O)C(=O)N[C@@H]1C(=O)N[C@@H](CCCNC(N)=O)C(=O)N[C@H]2CC[C@@H](O)N(C2=O)[C@@H]([C@H](C)CC)C(=O)N(C)[C@@H](Cc2ccc(OC)c(Br)c2)C(=O)N[C@@H](C(C)C)C(=O)O[C@@H]1C [symplocamide A] (Butyryl-[dQ]T[Cit][Ahp(3S,6R)alloIle][NMeTyr(3-Br,OMe)]V; ester 2-C)
- cytotoxicity to NCI-H460 lung cancer cells [3]: remarkably cytotoxic
- IC50 ([3]; read-out: IC50 NCI-H460 lung cancer cells): 0.04 µM
- selectivity chymotrypsin over trypsin (chymotrypsin [4]): greater selectivity for chymotrypsin over trypsin
- IC50 [5]: 0.029 µM

Compound: CC[C@@H](C)[C@H]1C(=O)N(C)[C@@H](Cc2ccc(OC)c(Br)c2)C(=O)N[C@@H]([C@@H](C)CC)C(=O)O[C@H](C)[C@H](NC(=O)[C@H](NC(=O)[C@@H](COS(=O)(=O)O)OC)C(C)C)C(=O)N[C@@H](CCCNC(=N)N)C(=O)N[C@H]2CC[C@@H](O)N1C2=O [Jizanpeptin E (5), Jizanpeptin E]
- IC50 (chymotrypsin [1]): > 10 µM

Compound: CC(=O)N[C@@H](CC(C)C)C(=O)N[C@@H](CC(C)C)C(=O)N[C@H](C=O)CCCNC(=N)N [leupeptin]
- reduction in fluorescence, positive control [6]: 93%
